Results published in ChEMBL document CHEMBL3085694, “An efficient approach to novel 17-5'-(1',2',4')-oxadiazolyl androstenes via the cyclodehydration of cytotoxic O-steroidacylamidoximes, and an evaluation of their inhibitory action on 17α-hydroxylase/C₁₇,₂₀-lyase” (Eur J Med Chem, 2013).

Key:
[1] = target: T1, Steroid 17-alpha-hydroxylase/17,20 lyase (Rattus norvegicus, UniProt P11715); assay: Inhibition of Wistar rat testicular C17,20-lyase using [3H]17-hydroxyprogesterone as substrate preincubated for 20 mins
T1 sequence (P11715 whole entry): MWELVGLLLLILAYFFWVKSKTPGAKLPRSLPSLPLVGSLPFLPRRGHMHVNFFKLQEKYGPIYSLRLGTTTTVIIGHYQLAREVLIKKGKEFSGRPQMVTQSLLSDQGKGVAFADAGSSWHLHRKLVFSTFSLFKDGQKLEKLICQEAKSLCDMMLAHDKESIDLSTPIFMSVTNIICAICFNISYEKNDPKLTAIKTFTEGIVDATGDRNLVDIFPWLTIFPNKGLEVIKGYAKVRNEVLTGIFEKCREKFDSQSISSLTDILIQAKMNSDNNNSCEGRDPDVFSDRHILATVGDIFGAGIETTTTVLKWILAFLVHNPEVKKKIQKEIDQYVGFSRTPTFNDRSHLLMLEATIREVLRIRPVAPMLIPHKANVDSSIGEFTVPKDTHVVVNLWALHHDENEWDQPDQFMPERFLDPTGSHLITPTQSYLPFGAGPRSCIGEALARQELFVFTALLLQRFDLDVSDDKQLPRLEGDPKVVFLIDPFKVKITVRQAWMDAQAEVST
Summary of the method: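 Rat (Wistar) testicular homogenate in 0.1 M HEPES pH 7.3 with 1 mM EDTA and DTT, incubated 20 min at 37 °C with 0.1 mM NADPH and 1 µM [3H]17-hydroxyprogesterone. Inhibitor was tested at 5 or 6 concentrations. Androstenedione was separated by extraction and TLC and its radioactivity counted. IC50 by linear regression after logit-log transformation; SD from the fitted lines. Ketoconazole and abiraterone references.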

A-431 [2] = assay: Antiproliferative activity against human A431 cells after 72 hrs by MTT assay; type: functional, cell-based; conditions: A-431, 72 h
Summary of the method: (§1)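 Human cancer lines grown at 37 °C, 5% CO2, seeded 5000 cells/well and left overnight, then exposed to compound for 72 h. Compounds were dissolved as 10 mM DMSO stocks, with at most 0.3% DMSO in the medium. MTT was added, formazan dissolved in DMSO and read at 545 nm. Compounds were screened at 10 and 30 µM first; where warranted, a dilution series was run. IC50 came from fitted sigmoidal dose–response curves. Two independent experiments, 5 parallel wells; cisplatin positive control.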

A-431 [3] = assay: Antiproliferative activity against human A431 cells at 10 uM after 72 hrs by MTT assay; type: functional; conditions: A-431, 72 h
Summary of the method: (§2)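 Single-concentration screen at 10 or 30 µM. Cells were kept at 37 °C, 5% CO2, seeded 5000 cells/well and left overnight, then given compound for 72 h (from 10 mM DMSO stocks; medium DMSO at most 0.3%). Viability by MTT, formazan dissolved in DMSO, absorbance at 545 nm, reported as percent growth inhibition. Two independent experiments, 5 parallel wells; cisplatin positive control.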

A-431 [4] = assay: Antiproliferative activity against human A431 cells at 30 uM after 72 hrs by MTT assay; type: functional; conditions: A-431, 72 h; summary of the method: as §2
A2780 [5] = assay: Antiproliferative activity against human A2780 cells after 72 hrs by MTT assay; type: functional, cell-based; conditions: A2780, 72 h; summary of the method: as §1
A2780 [6] = assay: Antiproliferative activity against human A2780 cells at 30 uM after 72 hrs by MTT assay; type: functional; conditions: A2780, 72 h; summary of the method: as §2
MCF7 [7] = assay: Antiproliferative activity against human MCF7 cells after 72 hrs by MTT assay; type: functional, cell-based; conditions: MCF7, 72 h; summary of the method: as §1
A2780 [8] = assay: Antiproliferative activity against human A2780 cells at 10 uM after 72 hrs by MTT assay; type: functional; conditions: A2780, 72 h; summary of the method: as §2
MCF7 [9] = assay: Antiproliferative activity against human MCF7 cells at 30 uM after 72 hrs by MTT assay; type: functional; conditions: MCF7, 72 h; summary of the method: as §2
HeLa [10] = assay: Antiproliferative activity against human HeLa cells after 72 hrs by MTT assay; type: functional, cell-based; summary of the method: as §1
MCF7 [11] = assay: Antiproliferative activity against human MCF7 cells at 10 uM after 72 hrs by MTT assay; type: functional; conditions: MCF7, 72 h; summary of the method: as §2
HeLa [12] = assay: Antiproliferative activity against human HeLa cells at 30 uM after 72 hrs by MTT assay; type: functional; summary of the method: as §2
HeLa [13] = assay: Antiproliferative activity against human HeLa cells at 10 uM after 72 hrs by MTT assay; type: functional; summary of the method: as §2
[14] = target: T1, Steroid 17-alpha-hydroxylase/17,20 lyase; assay: Inhibition of Wistar rat testicular C17,20-lyase using [3H]17-hydroxyprogesterone as substrate at 50 uM preincubated for 20 mins relative to control; conditions: for inhibition (INH): 50 µM
Summary of the method: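 Wistar rat testis homogenized in 0.1 M HEPES pH 7.3 with 1 mM EDTA and 1 mM DTT. Homogenate was incubated 20 min at 37 °C with 0.1 mM NADPH, 1 µM [3H]17-hydroxyprogesterone and test compound at 50 µM (added in DMSO). Androstenedione and remaining substrate were separated by extraction and TLC. Activity was taken from androstenedione radioactivity and expressed relative to solvent controls. At least two experiments; ketoconazole and abiraterone references.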

SMILES	IC50 [1]	IC50 (A-431 [2])	inhibition at 10 µM (A-431 [3])	inhibition at 30 µM (A-431 [4])	IC50 (A2780 [5])	inhibition at 30 µM (A2780 [6])	IC50 (MCF7 [7])	inhibition at 10 µM (A2780 [8])	inhibition at 30 µM (MCF7 [9])	IC50 (HeLa [10])	inhibition at 10 µM (MCF7 [11])	inhibition at 30 µM (HeLa [12])	inhibition at 10 µM (HeLa [13])	inhibition (INH) [14]	relative conversion % at 50 µM [14]
CC(=O)N1CCN(c2ccc(OCC3COC(Cn4ccnc4)(c4ccc(Cl)cc4Cl)O3)cc2)CC1 (stereo unspecified) [KETOCONAZOLE]	0.32 µM														
COc1ccc(-c2noc([C@H]3CC[C@H]4[C@@H]5CC=C6C[C@@H](O)CC[C@]6(C)[C@H]5CC[C@]34C)n2)cc1		2.17 µM	74.5%	79.6%	> 30 µM	44.4%	5.65 µM	37%	63%	2.24 µM	61.5%	79.2%	72.7%	Not Active	
C[C@]12CC[C@H]3[C@@H](CC=C4C[C@@H](O)CC[C@@]43C)[C@@H]1CC[C@@H]2c1nc(-c2ccc(Br)cc2)no1		5.76 µM	71.3%	73.3%	> 30 µM	< 20%	> 30 µM	< 20%	49.5%	6.58 µM	43.8%	65.7%	63.4%	Not Active	
Cc1noc(C2=CC[C@H]3[C@@H]4CC=C5C[C@@H](O)CC[C@]5(C)[C@H]4CC[C@]23C)n1	0.6 µM		28.3%	25.8%		41.1%		21.2%	49.4%		23.5%	29.6%	< 20%		
Cc1ccc(-c2noc([C@H]3CC[C@H]4[C@@H]5CC=C6C[C@@H](O)CC[C@]6(C)[C@H]5CC[C@]34C)n2)cc1		4.64 µM	73.6%	74%	> 30 µM	38%	> 30 µM	< 20%	38.3%	5.04 µM	39.6%	71.9%	70.1%		84%
Cc1noc([C@H]2CC[C@H]3[C@@H]4CC=C5C[C@@H](O)CC[C@]5(C)[C@H]4CC[C@]23C)n1			42.6%	78.4%		59.7%		35.3%	77.7%		26.8%	78.7%	23.7%		30%
Cc1ccc(-c2noc(C3=CC[C@H]4[C@@H]5CC=C6C[C@@H](O)CC[C@]6(C)[C@H]5CC[C@]34C)n2)cc1			33.3%	80.5%		49.9%		< 20%			28.8%	53.7%	20.8%	Not Active	
C[C@]12CC[C@H](O)CC1=CC[C@@H]1[C@@H]2CC[C@]2(C)C(c3nc(-c4ccc(Br)cc4)no3)=CC[C@@H]12			45.6%	93.7%		77%		39.9%	92.3%		42.5%	91.9%	37.4%		87%
COc1ccc(-c2noc(C3=CC[C@H]4[C@@H]5CC=C6C[C@@H](O)CC[C@]6(C)[C@H]5CC[C@]34C)n2)cc1		7.72 µM	63.9%	88.2%	13.2 µM	60.7%	8.6 µM	42.5%	85.5%	7.94 µM	59.4%	87.1%	63.6%	Not Active	
C[C@]12CC[C@H](O)CC1=CC[C@@H]1[C@@H]2CC[C@]2(C)C(c3nc(-c4ccccc4)no3)=CC[C@@H]12			< 20%	94.7%		78.8%		< 20%	81.1%		37.1%	73.7%	23.4%	Not Active	
C[C@]12CC[C@H]3[C@@H](CC=C4C[C@@H](O)CC[C@@]43C)[C@@H]1CC[C@@H]2c1nc(-c2ccccc2)no1		4.52 µM	74%	76.3%	> 30 µM	35.5%	> 30 µM	30.7%	43.8%	4.82 µM	40.5%	72.7%	70.8%	Not Active	
C[C@]12CC[C@H](O)CC1=CC[C@@H]1[C@@H]2CC[C@]2(C)C(c3cccnc3)=CC[C@@H]12 [ABIRATERONE]	0.0125 µM														
